Published values pooled from the literature.
Each line is one published result; the experiments were not run side by side.
Target: Cytochrome P450 1A2 (CYP1A2, Homo sapiens, UniProt P05177)
Effect on: enzyme activity
Mode: inhibitor
Residues used in one study (P05177 1-516): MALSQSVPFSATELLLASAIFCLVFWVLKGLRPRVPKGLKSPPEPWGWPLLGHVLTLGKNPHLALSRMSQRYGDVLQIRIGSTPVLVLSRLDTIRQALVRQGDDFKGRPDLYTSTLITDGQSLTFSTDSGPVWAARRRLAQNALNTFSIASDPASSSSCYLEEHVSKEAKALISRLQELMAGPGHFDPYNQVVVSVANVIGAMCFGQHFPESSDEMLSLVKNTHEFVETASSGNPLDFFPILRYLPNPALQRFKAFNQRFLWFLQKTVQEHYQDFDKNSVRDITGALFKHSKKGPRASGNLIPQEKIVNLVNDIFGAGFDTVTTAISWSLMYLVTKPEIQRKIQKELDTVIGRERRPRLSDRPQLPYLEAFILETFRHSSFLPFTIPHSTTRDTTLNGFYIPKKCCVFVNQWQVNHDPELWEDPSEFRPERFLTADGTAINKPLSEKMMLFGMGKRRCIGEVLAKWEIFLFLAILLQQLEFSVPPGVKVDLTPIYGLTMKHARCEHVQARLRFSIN

Compound | test | system | conditions | endpoint | value
CCCCCNC(=N)N/N=C/c1c[nH]c2ccc(OC)cc12 | fluorescence |  |  | IC50 | 347 µM
C#Cc1cccc(-c2cc(=O)c3ccccc3o2)c1 |  |  | 6 min, pH 7.6 | Ki | 0.8 µM
CC1=CC(=O)C(C(C)C)=CC1=O | fluorescence |  | pH 7.4 | IC50 | 557 µM
Cc1cc2c(F)c(Oc3ncnn4cc(OC[C@@H](C)O)c(C)c34)ccc2[nH]1 | fluorescence |  | 15 min | IC50 | 44.5 µM
CCC(C)(C)C(=O)O[C@H]1C[C@@H](C)C=C2C=C[C@H](C)[C@H](CC[C@@H](O)C[C@@H](O)CC(=O)O)[C@H]21 | fluorescence |  |  | IC50 | > 100 µM
Nc1nc(N)c2nc(CNc3cccc4ccccc34)cnc2n1 | luciferase |  |  | IC50 | 72.4 µM
CCc1cc(/C(C)=N/OCc2ccc(C3CCCCC3)c(C(F)(F)F)c2)ccc1CN1CC(C(=O)O)C1 |  | human, liver microsomes | 20 min | IC50 | > 1.1 µM
COc1ccn2c(Nc3ccccc3F)c(-c3ccncn3)nc2c1 |  |  |  | IC50 | 1.8 µM
CCCN(CCC)CCc1cccc2c1CC(=O)N2 | fluorescence |  |  | IC50 | 540 µM
C#Cc1cccc2oc(-c3ccccc3)cc(=O)c12 |  |  | 6 min, pH 7.6 | Ki | 0.81 µM
Cc1cc(C)c2c(c1)[C@@H](N(Cc1cc(C(F)(F)F)cc(C(F)(F)F)c1)c1nnn(C)n1)CCCN2C[C@H]1CC[C@H](C(=O)O)CC1 |  | human, liver microsomes | pH 7.4 | Ki | 7.1 µM
COc1ccc2cc3[n+](cc2c1OC)CCc1cc2c(cc1-3)OCO2 |  |  |  | IC50 | > 10 µM
